Drawing on ChEMBL document CHEMBL3612066, “Design, Synthesis, and Biological Evaluation of Pyrazolo[1,5-a]pyridine-3-carboxamides as Novel Antitubercular Agents” (ACS Med Chem Lett, 2015), this text covers MIC for four molecules.

What all share (assay type): functional
Assay [1] deals with Mycobacterium tuberculosis. The assay is described as follows: Antitubercular activity against multidrug-resistant Mycobacterium tuberculosis UAlP7 after 7 days by autoluminescent assay. To be noted: UAlP7, 168 h. In outline: (§1)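 Autoluminescent assay against MDR clinical isolates (3495, P71, 9804, 4768, P163). Bacterial growth was read as bioluminescence intensity with no added substrate. MIC values are means of two independent experiments.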

Assay [2] deals with Mycobacterium tuberculosis. The assay is described as follows: Antitubercular activity against multidrug-resistant Mycobacterium tuberculosis UAl9804 after 7 days by autoluminescent assay. To be noted: UAl9804, 168 h. In outline: as §1
For assay [3], the system named is Mycobacterium tuberculosis. The assay is described as follows: Antitubercular activity against multidrug-resistant Mycobacterium tuberculosis UAl3495 after 7 days by autoluminescent assay. To be noted: UAl3495, 168 h. The gist of the method: as §1
The subject of assay [4] is Mycobacterium tuberculosis. Kind of assay: Antitubercular activity against multidrug-resistant Mycobacterium tuberculosis UAlP163 after 7 days by autoluminescent assay. Conditions: UAlP163, 168 h. The gist of the method: as §1
For assay [5], the system named is Mycobacterium tuberculosis. Kind of assay: Antitubercular activity against multidrug-resistant Mycobacterium tuberculosis UAl4768 after 7 days by autoluminescent assay. To be noted: UAl4768, 168 h. The gist of the method:
as §1

In brackets after ≈: the same amount, converted by molar mass.

For `Cc1ccn2nc(C)c(C(=O)NCc3ccc(N4CCC(c5ccc(OC(F)(F)F)cc5)CC4)cc3)c2c1`, the MIC in assay [1] is under 0.383 µM; in assay [2] it was under 0.383 µM; in assay [3], 1.91 µM (≈ 1 µg/mL); in assay [4], under 0.383 µM; in assay [5], under 0.383 µM.
`COc1ccn2nc(C)c(C(=O)NCc3ccc(N4CCC(c5ccc(OC(F)(F)F)cc5)CC4)cc3)c2c1`: the MIC was 0.0111 µM (≈ 0.00598 µg/mL) in assay [1]; under 0.0111 µM in assay [2]; 0.0223 µM (≈ 0.012 µg/mL) in assay [3]; 0.0111 µM (≈ 0.00598 µg/mL) in assay [4]; 0.0111 µM (≈ 0.00598 µg/mL) in assay [5].
Consider `Cc1nn2ccc(Cl)cc2c1C(=O)NCc1ccc(N2CCC(c3ccc(OC(F)(F)F)cc3)CC2)cc1`, for which the minimum inhibitory concentration (MIC) in assay [1], in assay [2], in assay [4] and in assay [5] was under 0.184 µM throughout.
`CCc1nn2ccc(Cl)cc2c1C(=O)NCc1ccc(N2CCC(c3ccc(OC(F)(F)F)cc3)CC2)cc1`: the MIC in assay [1] is 0.0718 µM (≈ 0.04 µg/mL); in assay [2], under 0.0359 µM; in assay [4], under 0.0359 µM; in assay [5] it was 0.0359 µM (≈ 0.02 µg/mL).

As a reminder, the MIC is the smallest concentration in the dilution series that meets the test's criterion for growth inhibition.
